Molecules are shown by their SMILES.

Data set [1] has as its system Oryctolagus cuniculus. Description: 100 mg/kg of [14C]- radiolabeled compound was orally (gavage) injected in rabbit kidney, and radioactivity content in feces was estimated. It counts as ADME, organism-based. The settings on record: in vivo, po. A digest of the protocol: (§1)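 Rabbit given 100 mg/kg [14C]-labelled drug by gavage, 204.6 dpm/μg, in water/0.1 N HCl at 6.66 mg/mL. Rabbit 1 was killed at 2 h and liver, lung, kidney and blood taken; tissue values are μg equivalents/g and tissue:plasma ratio. Rabbit 3 was kept for urine (0-24, 24-48, 48-72 h) and feces (0-48 h), expressed as % of dose.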

In data set [2] the test system is Oryctolagus cuniculus. Description: 100 mg/kg of [14C]- radiolabeled compound was orally (gavage) injected in rabbit 1 lung, and radioactivity content in feces was estimated at. It counts as ADME, organism-based. As to conditions: in vivo, po. The method in brief: as §1
In data set [3] the test system is Oryctolagus cuniculus. Description: 100 mg/kg of [14C]- radiolabeled compound was orally (gavage) injected in rabbit1plasma, and radioactivity content in feces was estimated. Format: ADME, organism-based. The settings on record: rabbit, in vivo, po. A digest of the protocol: as §1
For data set [4], the system named is Oryctolagus cuniculus. Description: 200 mg/kg of [14C]- radiolabeled compound was intravenously (gavage) injected in rabbit4, and radioactivity content in feces was estimated at total hours. As to conditions: rabbit, in vivo, po, in the assay text read “orally (gavage) administered” for “intravenously (gavage) injected”. It counts as ADME, organism-based. The method in brief: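 Rabbit given two 100 mg/kg gavage doses of [14C]-labelled drug, 2 h apart, 204.6 dpm/μg, 6.66 mg/mL in water/0.1 N HCl. Rabbit 2 was killed 2 h after the last dose and liver, lung, kidney and plasma taken (μg equivalents/g; tissue:plasma ratio). Rabbit 4 gave urine over 0-4, 0-24, 24-48 and 48-72 h and feces over 0-48 h, as % of dose.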

Data set [5] concerns Oryctolagus cuniculus. The data set is described as follows: Radioactivity measurements were performed following oral administration of the 100 mg/kg in rabbit 5 after 2 hr brain. Format: ADME, organism-based. As to conditions: in vivo. Also noted: dose 100 mg/kg, route oral. The method in brief: (§2)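 Male rabbits (900-1060 g) received [14C]-labelled parent amide, 100 mg/kg (251.7 dpm/μg, pH about 4.5), by gavage. At 2 or 6 h they were killed by air injection into the ear vein. Blood was drawn by cardiac puncture; brain and lung were homogenized in water (1 g = 10 mL). Radioactivity is expressed as μg equivalents of parent per g or mL.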

The test system of data set [6] is Oryctolagus cuniculus. Description: Radioactivity measurements were performed following oral administration of the 100 mg/kg in rabbit 7 after 6 hr in plasma. Further details: dose 100 mg/kg, route oral. The settings on record: in vivo. Format: ADME, organism-based. The method in brief: as §2
Data set [7] has as its system Oryctolagus cuniculus. The data set is described as follows: Radioactivity measurements were performed following oral administration of the 100 mg/kg in rabbit 8 after 6 hr in plasma. Further details: dose 100 mg/kg, route oral. Format: ADME, organism-based. The settings on record: in vivo. The method in brief: as §2
Data set [8] has as its system Oryctolagus cuniculus. The data set is described as follows: Evaluation of formation of 3-Methyl-thiazolidin-2-ylideneamine from the radiolabeled compound, orally administered, from rabbit 1,2 kidney was analyzed by Gas-liquid chromatographic analysis. It counts as ADME, organism-based. As to conditions: in vivo, po. The method in brief: (§3)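 Rabbit 1 was given [14C]-labelled parent amide, 100 mg/kg (204.6 dpm/μg), orally by gavage and killed 2 h later. Urine (0-2 h), blood, liver, lung and kidney were collected. Samples were extracted, trimethylsilylated with BSA/pyridine at 70 °C for 12-16 h, and run by GLC on 3% OV-210 at 95 °C against the internal standard 3-ethyl-2-thiazolidinimine. Output is % of radioactivity present as the metabolite, mean of two determinations.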

Data set [9] relates to Oryctolagus cuniculus. Description: Evaluation of formation of 3-Methyl-thiazolidin-2-ylideneamine from the radiolabeled compound, orally administered, from rabbit 1,2 liver was analyzed by Gas-liquid chromatographic analysis. Format: ADME, organism-based. As to conditions: in vivo, po. The method in brief: as §3
In data set [10] the test system is Oryctolagus cuniculus. The data set is described as follows: Evaluation of formation of 3-Methyl-thiazolidin-2-ylideneamine from the radiolabeled compound, orally administered, from rabbit 2,4 liver was analyzed by Gas-liquid chromatographic analysis. Format: ADME, organism-based. The settings on record: in vivo, po. The method in brief:
(§4)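 Rabbit 2 was gavaged twice with [14C]-labelled parent amide, 100 mg/kg each dose (204.6 dpm/μg), 2 h apart, and killed 2 h after the second dose. Urine (0-4 h), blood, liver, lung and kidney were taken. The metabolite was measured by GLC of trimethylsilyl derivatives (3% OV-210, 95 °C, internal standard 3-ethyl-2-thiazolidinimine). Values are % of radioactivity as metabolite, mean of two determinations.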

Data set [11] deals with Oryctolagus cuniculus. Description: Evaluation of formation of 3-Methyl-thiazolidin-2-ylideneamine from the radiolabeled compound, orally administered, from rabbit 2,4 lung was analyzed by Gas-liquid chromatographic analysis. It counts as ADME, organism-based. As to conditions: in vivo, po. The method in brief: as §4
Data set [12] relates to Oryctolagus cuniculus. Description: Evaluation of formation of 3-Methyl-thiazolidin-2-ylideneamine from the radiolabeled compound, orally administered, from rabbit 2,4 plasma was analyzed by Gas-liquid chromatographic analysis. As to conditions: in vivo, po. It counts as ADME, organism-based. The method in brief: as §4
In data set [13] the target is Indolethylamine N-methyltransferase (Homo sapiens) (UniProt O95050). The data set is described as follows: In vitro evaluation of Indoleethylamine-N-methyltransferase in human lung preparations for the ability to inhibit conversion of N-methyltryptamine (NMT) to N,N-dimethyltryptamine (DMT) at dose 2.5 ug/mL. It counts as tissue-based. A digest of the protocol:
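Human lung INMT was taken from the 50000g supernatant, cut with 40-60% ammonium sulfate, dialysed and purified on Sephadex G-150. The reaction contained 0.007 M N-methyltryptamine stock, S-[methyl-14C]adenosylmethionine and potassium phosphate, pH 7.9, in 0.105 mL, run 90 min at 37 °C. It was stopped with borate at pH 10. [14C]DMT was extracted into isoamyl alcohol and counted by scintillation.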

A short description of data set [14]: Dose that causes approximately 50% lethality in mice, when given perorally. Format: ADME, organism-based. The settings on record: mouse, in vivo, po. A digest of the protocol: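 Mice in groups of one to three were dosed orally. Deaths were scored on day 7 after dosing, and the LD50 was obtained by graphical interpolation.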
Data set [15] concerns Indolethylamine N-methyltransferase (Oryctolagus cuniculus). The data set is described as follows: Compound tested for inhibitory activity against rabbit lung Indoleethylamine-N-methyltransferase at oral dose 25 mg/kg.
The test system is the same in data set [16]. The data set is described as follows: In vivo evaluation of specific activity against rabbit lung Indoleethylamine-N-methyltransferase at intravenous dose of 5 mg/kg.
Data set [17] concerns Oryctolagus cuniculus. Description: 200 mg/kg of [14C]- radiolabeled compound was orally administered in rabbit4, and radioactivity content in urine was estimated at. The settings on record: rabbit, in vivo, po.
Data set [18] concerns Indolethylamine N-methyltransferase (Oryctolagus cuniculus). Description: Compound tested for inhibitory activity against rabbit lung Indoleethylamine-N-methyltransferase at 5 mg/kg intravenously*p< 0.05.
Data set [19] concerns Oryctolagus cuniculus. The data set is described as follows: 100 mg/kg of [14C]- radiolabeled compound was orally administered in rabbit1, and radioactivity content in urine was estimated at 0-2 hr. As to conditions: rabbit, in vivo, po.
The subject of data set [20] is Oryctolagus cuniculus. The data set is described as follows: 200 mg/kg of [14C]- radiolabeled compound was orally administered in rabbit4, and radioactivity content in urine was estimated at 48-72 h. As to conditions: rabbit, in vivo, po.
The test system of data set [21] is Oryctolagus cuniculus. Description: 200 mg/kg of [14C]- radiolabeled compound was orally administered in rabbit4, and radioactivity content in urine was estimated at total hours. The settings on record: rabbit, in vivo, po.
The test system of data set [22] is Oryctolagus cuniculus. The data set is described as follows: 100 mg/kg of [14C]- radiolabeled compound was orally administered in rabbit3, and radioactivity content in urine was estimated at total hours. As to conditions: rabbit, in vivo, po.
Data set [23] has as its system Oryctolagus cuniculus. The data set is described as follows: 100 mg/kg of [14C]- radiolabeled compound was orally (gavage) administered in rabbit3, and radioactivity content in urine was estimated at 24-48 h. As to conditions: rabbit, in vivo, po.

Indolethylamine N-methyltransferase (Homo sapiens), sequence (O95050 whole entry): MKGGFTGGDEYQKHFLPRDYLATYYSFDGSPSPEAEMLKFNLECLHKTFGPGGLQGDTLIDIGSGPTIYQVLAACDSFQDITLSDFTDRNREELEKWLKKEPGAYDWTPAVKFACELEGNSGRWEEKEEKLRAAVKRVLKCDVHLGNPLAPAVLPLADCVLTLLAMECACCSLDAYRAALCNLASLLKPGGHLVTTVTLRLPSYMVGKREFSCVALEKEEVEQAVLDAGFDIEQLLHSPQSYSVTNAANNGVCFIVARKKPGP

The term inhibition denotes the change of the read-out against control, counted positive when it falls. A low value points to a response near the control. By LD50 is commonly meant the dose at which mortality reaches 50%. Regarding `CN1CCS/C1=N\C(=O)CCC(=O)/N=C1/SCCN1C`, the Tissue concentration in the data set on Oryctolagus cuniculus [1] is 211 µg/g. Besides, the Tissue to plasma ratio in the data set with Oryctolagus cuniculus [2] was 1.5. The Plasma concentration with Oryctolagus cuniculus [3] is 23.5 µg/g. Also, the Administered dose was 94% in the data set on Oryctolagus cuniculus [4]; 87.1% in the data set on Oryctolagus cuniculus [17]; 48.8% in the data set on Oryctolagus cuniculus [19]; 0.1% in the data set with Oryctolagus cuniculus [20]; 88% with Oryctolagus cuniculus [21]; 86.9% with Oryctolagus cuniculus [22]. For the same molecule, the Administered dose in the data set with Oryctolagus cuniculus [23] is recorded as 0.8%. The figures for the Radioactivity level in the data set on Oryctolagus cuniculus [5], in the data set with Oryctolagus cuniculus [6] and with Oryctolagus cuniculus [7] were 17.8 µg/g, 4.1 µg/mL and 4 µg/mL, respectively. In addition, the Radioactivity in the data set with Oryctolagus cuniculus [8] was found to be 72.8%; with Oryctolagus cuniculus [9] it was 37.9%; with Oryctolagus cuniculus [10], 34.4%; with Oryctolagus cuniculus [11], 75.4%; in the data set on Oryctolagus cuniculus [12], 48.9%. Moreover, the inhibition is 74% in data set [13], 76.1% in data set [15] and 64% in data set [18]. In data set [14], this molecule gave an LD50 of 1460 mg/kg. Moreover, the Specific activity in [16] was 37000 dpm.

These data come from ChEMBL document CHEMBL1121475, “Inhibitors of indoleethylamine N-methyltransferase. Derivatives of 3-methyl-2-thiazolidinimine. In vitro, in vivo, and metabolic studies” (J Med Chem, 1980).
